Results taken from ChEMBL document CHEMBL4376857, “Discovery of Selective Inhibitors of Endoplasmic Reticulum Aminopeptidase 1” (J Med Chem, 2020).
Activity calls are given as the source filed them. The rule behind the calls is not given here.

Columns and labels:
[1] = molecular target: T1, Leucyl-cystinyl aminopeptidase (Mus musculus, UniProt Q8C129); assay: Inhibition of recombinant mouse C-terminal His6-tagged IRAP expressed in baculovirus infected BTA-TN-5B1-4 insect cells using L-AMC as substrate measured after 1 hr by fluorescence assay
T1 sequence (Q8C129 whole entry): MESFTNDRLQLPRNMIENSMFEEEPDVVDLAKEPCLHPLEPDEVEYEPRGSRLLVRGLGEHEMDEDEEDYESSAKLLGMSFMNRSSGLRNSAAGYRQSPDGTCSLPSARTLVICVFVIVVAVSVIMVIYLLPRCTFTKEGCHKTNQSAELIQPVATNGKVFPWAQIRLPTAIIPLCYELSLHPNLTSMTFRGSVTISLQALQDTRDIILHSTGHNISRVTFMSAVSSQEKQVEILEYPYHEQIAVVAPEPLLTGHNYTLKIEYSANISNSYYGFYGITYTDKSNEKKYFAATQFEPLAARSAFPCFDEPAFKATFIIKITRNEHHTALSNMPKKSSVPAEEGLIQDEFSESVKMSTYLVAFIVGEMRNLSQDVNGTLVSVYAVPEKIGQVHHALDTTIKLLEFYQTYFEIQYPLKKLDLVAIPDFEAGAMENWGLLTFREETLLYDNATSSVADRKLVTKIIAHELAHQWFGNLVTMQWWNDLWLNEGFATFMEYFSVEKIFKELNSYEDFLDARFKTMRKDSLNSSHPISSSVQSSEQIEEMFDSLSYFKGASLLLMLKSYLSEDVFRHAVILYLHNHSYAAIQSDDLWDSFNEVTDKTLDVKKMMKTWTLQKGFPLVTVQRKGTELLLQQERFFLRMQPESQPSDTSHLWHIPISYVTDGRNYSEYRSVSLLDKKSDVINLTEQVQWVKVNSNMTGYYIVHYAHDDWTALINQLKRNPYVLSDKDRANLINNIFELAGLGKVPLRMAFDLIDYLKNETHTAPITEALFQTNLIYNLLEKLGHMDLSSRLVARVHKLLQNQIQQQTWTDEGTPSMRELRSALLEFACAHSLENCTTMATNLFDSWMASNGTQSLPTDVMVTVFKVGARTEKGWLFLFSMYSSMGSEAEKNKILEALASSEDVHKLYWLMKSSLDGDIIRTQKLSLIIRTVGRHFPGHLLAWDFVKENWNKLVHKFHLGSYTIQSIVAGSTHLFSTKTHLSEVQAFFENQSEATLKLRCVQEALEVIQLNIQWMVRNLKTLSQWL

[2] = molecular target: T2, Endoplasmic reticulum aminopeptidase 1 (Homo sapiens, UniProt Q9NZ08); assay: Activation of recombinant human C-terminal His6-tagged ERAP1 expressed in baculovirus infected BTA-TN-5B1-4 insect cells using L-AMC as substrate measured after 1 hr by fluorescence assay
[3] = molecular target: T2, Endoplasmic reticulum aminopeptidase 1; assay: Activation of recombinant human C-terminal His6-tagged ERAP1 expressed in baculovirus infected BTA-TN-5B1-4 insect cells at 10.7 uM using L-AMC as substrate measured after 1 hr by fluorescence assay relative to control
[4] = molecular target: T2, Endoplasmic reticulum aminopeptidase 1; assay: Inhibition of recombinant human C-terminal His6-tagged ERAP1 expressed in baculovirus infected BTA-TN-5B1-4 insect cells using WRCYEKMALK as substrate measured after 10 mins by LC-MS analysis
[5] = molecular target: T2, Endoplasmic reticulum aminopeptidase 1; assay: Activation of recombinant human C-terminal His6-tagged ERAP1 expressed in baculovirus infected BTA-TN-5B1-4 insect cells assessed as increase in Vmax/[…] ratio using varying levels of L-pNA as substrate incubated for 1 hr and measured for 5 to 10 mins by […] Michaelis-Menten equation analysis relative to control
Outline: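 ERAP1 initial rates measured under steady-state conditions with the chromogenic substrate leucine p-nitroanilide (L-pNA), allowing a wide substrate range, across several compound concentrations. Rate-versus-substrate curves were fit to an allosteric Michaelis-Menten equation with a Hill coefficient to give V_max and K_half at each compound level. Activity was expressed as V_max/K_half relative to no-compound control.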

[6] = molecular target: T2, Endoplasmic reticulum aminopeptidase 1; assay: Competitive inhibition of recombinant human C-terminal His6-tagged ERAP1 expressed in baculovirus infected BTA-TN-5B1-4 insect cells using varying levels of LVAFKARKF as substrate measured at 2.5 mins interval for 20 mins by ABTS reagent based horseradish peroxidase-coupled Michaelis-Menten equation analysis
[7] = molecular target: T3, Antigen peptide transporter 1/2 (Homo sapiens) (UniProt Q03518+Q03519); assay: (§1) Inhibition of TAP1/2 in human HeLa cells stably expressing H-2 Kb infected with vaccinia virus containing Ub-SIINFEKL epitope assessed as suppression of Ub-SIINFEKL binding to MHC1 H-2 Kb at cell surface by measuring reduction in 25D1 staining at 50 uM measured after 16 to 24 hrs by flow cytometric method; type: cell-based
[8] = molecular target: T2, Endoplasmic reticulum aminopeptidase 1; assay: as §1, with “ERAP1” for “TAP1/2”, “ss-LEQLE-SIINFEKL” for “Ub-SIINFEKL”, “staining” for “staining at 50 uM”; type: cell-based
[9] = Activation of recombinant human C-terminal His6-tagged ERAP1 allele 2 mutant expressed in baculovirus infected BTA-TN-5B1-4 insect cells using L-AMC as substrate measured after 1 hr by fluorescence assay
[10] = Activation of recombinant human C-terminal His6-tagged ERAP1 allele 3 mutant expressed in baculovirus infected BTA-TN-5B1-4 insect cells using L-AMC as substrate measured after 1 hr by fluorescence assay
[11] = Activation of recombinant human C-terminal His6-tagged ERAP1 5-SNP mutant expressed in baculovirus infected BTA-TN-5B1-4 insect cells using L-AMC as substrate measured after 1 hr by fluorescence assay
[12] = molecular target: T2, Endoplasmic reticulum aminopeptidase 1; assay: Inhibition of recombinant human C-terminal His6-tagged ERAP1 expressed in baculovirus infected BTA-TN-5B1-4 insect cells using L-AMC as substrate measured after 1 hr by fluorescence assay
[13] = molecular target: T2, Endoplasmic reticulum aminopeptidase 1; assay: Competitive inhibition of recombinant human C-terminal His6-tagged ERAP1 expressed in baculovirus infected BTA-TN-5B1-4 insect cells using varying levels of L-pNA as substrate incubated for 1 hr and measured for 5 to 10 mins by […] Michaelis-Menten equation analysis
[14] = molecular target: T3, Antigen peptide transporter 1/2 (Homo sapiens); assay: Inhibition of TAP1/2 in human HeLa cells stably expressing H-2 Kb infected with vaccinia virus containing Ub-SIINFEKL epitope assessed as suppression of Ub-SIINFEKL binding to MHC1 H-2 Kb at cell surface by measuring reduction in 25D1 staining measured after 16 to 24 hrs by flow cytometric method; type: cell-based

T2 sequence (Q9NZ08 whole entry): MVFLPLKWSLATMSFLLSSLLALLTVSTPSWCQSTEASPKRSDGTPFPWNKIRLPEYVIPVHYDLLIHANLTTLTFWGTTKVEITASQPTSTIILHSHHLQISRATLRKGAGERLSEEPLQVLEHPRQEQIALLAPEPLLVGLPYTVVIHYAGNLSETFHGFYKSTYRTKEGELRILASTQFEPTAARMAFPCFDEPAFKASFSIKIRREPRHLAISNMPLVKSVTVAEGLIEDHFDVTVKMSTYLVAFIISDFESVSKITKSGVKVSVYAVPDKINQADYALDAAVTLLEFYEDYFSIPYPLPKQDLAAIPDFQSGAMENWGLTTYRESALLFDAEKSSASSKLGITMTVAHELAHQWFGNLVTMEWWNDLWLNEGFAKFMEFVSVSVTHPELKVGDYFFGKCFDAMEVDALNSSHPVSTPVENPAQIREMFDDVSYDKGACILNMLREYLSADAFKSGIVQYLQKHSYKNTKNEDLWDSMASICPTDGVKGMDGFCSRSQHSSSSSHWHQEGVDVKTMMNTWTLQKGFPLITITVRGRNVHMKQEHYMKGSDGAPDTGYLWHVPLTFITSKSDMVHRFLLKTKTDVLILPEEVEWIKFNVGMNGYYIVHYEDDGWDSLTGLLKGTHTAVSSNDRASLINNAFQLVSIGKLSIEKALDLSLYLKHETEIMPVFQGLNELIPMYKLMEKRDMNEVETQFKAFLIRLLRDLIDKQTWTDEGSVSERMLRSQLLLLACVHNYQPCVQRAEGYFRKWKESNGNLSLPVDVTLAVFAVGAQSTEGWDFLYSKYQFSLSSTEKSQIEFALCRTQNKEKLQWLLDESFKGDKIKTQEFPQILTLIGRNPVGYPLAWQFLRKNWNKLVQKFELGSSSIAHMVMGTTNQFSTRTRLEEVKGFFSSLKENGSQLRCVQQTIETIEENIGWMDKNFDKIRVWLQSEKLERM

COc1ccc(C(=O)O)cc1S(=O)(=O)Nc1cc(C(F)(F)F)ccc1N1CCCCC1
inhibition (INH) ([1]; mouse, 1 h): Not Active
AC50 [2]: 4.1 µM
Activity [3]: > 40%
IC50 [4]: 5.3 µM
fold change (FC) [5]: < 1.8
Ki [6]: 3.8 µM
inhibition [7]: inactive
IC50 [8]: 1 µM
AC50 [9]: 0.88 µM
AC50 [10]: 3.1 µM
AC50 [11]: 2.7 µM

N=C(NCCc1c[nH]c2ccccc12)NS(=O)(=O)c1cc(F)ccc1F
IC50 [12]: 9.2 µM
Ki [13]: 51.7 µM
inhibition [7]: Active

O=C(O)c1cccc(S(=O)(=O)Nc2cc(C(F)(F)F)ccc2N2CCCCC2)c1
IC50 [1]: > 200 µM

COc1ccc(C(=O)O)cc1S(=O)(=O)Nc1ccccc1N1CCCCC1
IC50 [1]: > 200 µM

CC(C)C[C@H](N)CS
inhibition [7]: inactive

COc1ccc(C(=O)O)cc1S(=O)(=O)Nc1cc(C(F)(F)F)ccc1N1CCN(C)CC1
IC50 [1]: > 200 µM

COc1ccc(C(=O)O)cc1S(=O)(=O)Nc1cc(C)ccc1N1CCCCC1
IC50 [1]: > 200 µM

COc1ccc(C(=O)O)cc1S(=O)(=O)Nc1cc(F)ccc1N1CCCCC1
IC50 [1]: > 200 µM

O=C(O)c1ccc(Br)c(S(=O)(=O)Nc2cc(C(F)(F)F)ccc2N2CCCCC2)c1
IC50 [1]: > 200 µM

COC(=O)c1ccc(OC)c(S(=O)(=O)Nc2cc(C(F)(F)F)ccc2N2CCCCC2)c1
IC50 [1]: > 200 µM
inhibition [14]: Active

O=C(O)c1ccc(Cl)c(S(=O)(=O)Nc2cc(C(F)(F)F)ccc2N2CCCCC2)c1
IC50 [1]: > 200 µM
